Screening data as filed in PubChem BioAssay.
Most compounds without a hit are left out; they make up all but 2.5% or so of the library.
GSTO1 inh = blocks human GSTO1 in RBBP9 counter-screen; hit rate 1.1% among 300,000; recombinant GSTO1, activity-based probe fluorescence polarization; AID 1974; inhibition, % at 5.96 µM;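 active = inhibition above the campaign mean inhibition plus 3 SD, cut at about 35% in these data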;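 also: 0% = GSTO1-1 with DMSO and 100% = wells lacking GSTO1-1 enzyme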
Target sequence (P78417 whole entry, looked up): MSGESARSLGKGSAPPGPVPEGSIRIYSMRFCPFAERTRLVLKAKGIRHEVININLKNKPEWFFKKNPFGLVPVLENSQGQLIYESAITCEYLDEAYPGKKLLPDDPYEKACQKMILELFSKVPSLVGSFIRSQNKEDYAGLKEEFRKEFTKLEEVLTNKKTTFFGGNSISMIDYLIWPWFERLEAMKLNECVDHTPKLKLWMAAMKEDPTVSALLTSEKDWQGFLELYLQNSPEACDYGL
TDP2 absorb = blocks human TDP2 phosphodiesterase activity | inhibition, % at 12.8 µM | hit rate 0.34% among 370,000 | recombinant TDP2, T5PNP hydrolysis, p-nitrophenol absorbance 415 nm;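 active = inhibition above the mean of all tested compounds plus 3 SD, set per campaign, cut at about 25% in these data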;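 also: 0% = DMSO with enzyme and 100% = buffer with substrate but no TDP2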
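Test system: human TDP2 enzyme; Input: 120 nM TDP2 per well; Buffer or medium: Mg2+-containing Tris-HCl buffer, pH 7.5; Reagent: 5 mM T5PNP; Dosing: 12.8 µM single point, 1% DMSO; Incubation: reaction 2 h, 37 °C; Detection: p-Nitrophenol epi absorbance; Read-out: % inhibition relative to enzyme-containing and enzyme-free wells; Replicates: single well per compound.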
PRMT1 inh = inhibitors of human PRMT1; recombinant PRMT1, activity-based probe fluorescence polarization; Q99873; hit rate 1.3% among 370,000; inhibition, % at 2.79 µM;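 active = inhibition above about 21% made by adding two undisclosed values, limit read from the data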
Target sequence (Q99873 whole entry, looked up): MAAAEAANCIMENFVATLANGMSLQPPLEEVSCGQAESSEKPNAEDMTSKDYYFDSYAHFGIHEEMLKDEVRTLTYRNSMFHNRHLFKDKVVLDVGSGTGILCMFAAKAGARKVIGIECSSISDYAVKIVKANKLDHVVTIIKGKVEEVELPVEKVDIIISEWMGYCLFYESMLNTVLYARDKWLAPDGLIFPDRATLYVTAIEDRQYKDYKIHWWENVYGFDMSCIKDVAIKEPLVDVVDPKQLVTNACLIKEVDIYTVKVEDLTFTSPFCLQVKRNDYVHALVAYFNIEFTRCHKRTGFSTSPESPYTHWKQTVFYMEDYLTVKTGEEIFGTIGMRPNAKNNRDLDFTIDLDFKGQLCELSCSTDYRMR
PAD4 inh = inhibitors of human PAD4 | AID 485272 | recombinant PAD4, RCA probe fluorescence polarization | inhibition, % at 6.36 µM | hit rate 0.41% among 330,000 | Q9UM07;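 active = percent inhibition above a cutoff equal to the mean of all tested compounds plus 3 SD, cut at about 15% in these data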;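 also: 0% = PAD4 with RCA probe and DMSO and 100% = probe without PAD4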
eLon inh = inhibits E. coli Lon protease | hit rate 0.42% among 360,000 | AID 602123 | purified E. coli Lon protease, fluorescence polarization | inhibition, % at 7.94 µM; in the data active = inhibition above about 13%, passing the limit was not always enough;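 also: 0% = enzyme with probe and DMSO and 100% = no enzyme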
GSTO1 confirm = GSTO1 (human) inhibition, confirmation | shares compounds with GSTO1 inh | recombinant GSTO1, probe fluorescence polarization | inhibition, % at 5.96 µM | hit rate 54% among 2,400;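 active = inhibition above the primary screen's cutoff, its mean inhibition plus 3 SD, cut at about 35% in these data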;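 also: loss of polarization as inhibitors block binding of rhodamine sulfonate ester activity probe; 0% = GSTO1 with DMSO and 100% = wells lacking GSTO1 enzyme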
GSTO1 recomb ABPP = GSTO1 (human) inhibition by gel ABPP; hit rate 30% among 130; recombinant GSTO1, gel ABPP SE-Rh probe fluorescence; shares compounds with GSTO1 inh; inhibition, % at 1 µM;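 active = inhibition of the enzyme GSTO1 above about 75%, limit read from the data; inactive = inhibition below that limit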
Starred values were filed as active, the others as inactive; x = no result given.

SMILES	GSTO1 inh	TDP2 absorb	PRMT1 inh	PAD4 inh	eLon inh	GSTO1 confirm	others
COCCNC(=O)NC1(C(F)(F)F)Oc2ccc(Cl)cc2O1 (stereo unspecified)	37.6*	1.8	3.9	2.0	-4.9	4.8
O=C(CCl)Nc1cccc2ncccc12	68.9*	9.9	1.4	-0.8	6.5	76.7*
O=C(NCc1ccco1)c1cc(-c2cccnc2)nc2ccccc12	37.9*	12.4	-2.2	0.6	3.2	4.9
Cc1cc(C)c(S(=O)(=O)NCc2ccc3c(c2)OCO3)c(C)c1	x	-9.8	-4.5	x	0.1	x
CCOc1ccc(/C=N/n2c(-c3n[nH]c4c3CCC4)n[nH]c2=S)cc1	x	10.9	4.3	x	x	x
O=S(=O)(CC1NCc2ccccc21)NCc1ccc(F)cc1 (stereo unspecified)	x	-1.5	2.3	x	x	x
OCCOCCN1CCN(C2=Nc3ccccc3Sc3ccccc32)CC1	5.8	4.5	3.7	-1.7	-1.8	x
O=C1CSc2ccc(S(=O)(=O)CCC(=O)NC3CCCCC3)cc2N1	53.0*	-7.2	4.7	-8.2	8.1	3.9
CCN(CC)CCCNC1=C(Cl)C(=O)c2ccccc2C1=O	65.6*	6.2	2.0	-9.8	-7.0	47.0*
Clc1cc(Cl)cc(CNC2CCC23CCCCC3)c1 (stereo unspecified)	x	3.9	-1.5	x	x	x
NC(=S)N/N=C/c1coc2ccc(Br)cc2c1=O	4.0	-12.6	9.1	2.1	-9.7	x
CCOC(=O)c1cccc(-c2cc(C(C)=O)c3n(c2=O)CCC3)c1	x	9.5	-1.5	x	x	x
COc1ccc(-n2c(COc3ccccc3)nnc2SCC(=O)Nc2ccccc2-c2ccccc2)cc1	x	-16.0	-0.6	x	x	x
C=CC[C@@]1(c2ccccc2)Oc2ccccc2-c2nc3ccccc3nc21	x	10.9	0.2	x	x	x
Cc1c(Cl)cccc1Nc1n[nH]c(=S)s1	x	0.2	20.9	x	-5.7	x
CCOC(=O)N/N=C/c1ccccc1F	-2.2	-3.1	-0.5	2.8	1.1	x
O=C1CC(c2ccccc2)c2ccccc21 (stereo unspecified)	5.2	2.4	-1.1	-0.8	-5.6	x
COc1ccc(-c2cc(-c3nnc(SCC(=O)NC4CCCCC4)n3N)[nH]n2)cc1	x	4.9	-2.4	x	x	x
O=C(CSc1ncc(-c2ccccc2)n1C1CCCC1)N1CCc2ccccc21	39.3*	3.7	-0.2	-3.2	-2.2	22.2
NS(=O)(=O)c1ccc(CCNC(=O)NC2(C(F)(F)F)Oc3ccccc3O2)cc1	47.5*	2.1	1.2	-1.0	-2.5	2.1
CC(/C=C1\SC(=S)N(NS(=O)(=O)c2ccccc2)C1=O)=C\c1ccccc1	40.2*	-8.6	3.0	-0.1	0.5	31.8
CCc1nnc(NC(=O)CSc2nc3c(C)cccc3[nH]2)s1	36.4*	7.6	2.3	0.5	-3.9	x
COc1ccc(NS(=O)(=O)c2ccc3c(c2)oc(=O)n3C)cc1Cl	51.3*	-1.6	-1.5	0.2	-1.9	57.4*
Cc1cc(C)c2c(CCl)cc(=O)oc2c1	64.6*	20.6	1.0	1.8	23.1	96.6*
N=c1cc(C2(O)CCCCC2)n2c(nc3ccccc32)s1	-2.1	0.2	24.6*	-5.4	-0.5	x
SMILES	GSTO1 inh	TDP2 absorb	PRMT1 inh	PAD4 inh	eLon inh	GSTO1 confirm	others
Cc1cc(C(=O)CN2C(=O)c3ccccc3S2(=O)=O)c(C)n1CC1CCCO1 (stereo unspecified)	73.1*	6.0	4.4	6.4	-2.5	5.3
CCN(CC)c1ccc(NS(=O)(=O)c2ccc3c(c2)oc(=O)n3C)c(C)c1	69.9*	1.6	24.8*	-2.2	0.7	69.8*
Cc1ccc2c(c1)c1c3n2CCN(C(=O)CCl)C3CCC1 (stereo unspecified)	93.2*	12.8	0.9	-1.5	7.5	93.1*	GSTO1 recomb ABPP=85.0*
O=C(Cc1ccsc1)NNC(=O)c1ccccc1O	37.7*	1.1	0.9	7.9	1.7	6.2
COC(=O)C1=C(C)NC(=O)/C1=C\c1ccco1	-2.3	2.0	9.1	-0.1	-15.5	x
COc1cc(CNc2ccc(N3CCCCC3)cc2)ccc1OCC(=O)NC(C)(C)C	47.3*	-12.4	-0.6	-9.3	14.0	4.8
COC(=O)CCCC1=CC2=C(c3ccccc3)C(=O)C(C)(OC(=O)C3CCCC3)C(=O)C2=CN1Cc1ccc2c(c1)OCO2 (stereo unspecified)	48.2*	14.5	2.2	-0.4	-16.9	13.4
COc1cc(OC)c([N+](=O)[O-])cc1/C=N/NC(=O)c1ccncc1	49.3*	1.0	8.2	-7.9	-0.1	18.3
CC(C)(C)C(CN1CCCC1)OC(=O)c1ccccc1 (stereo unspecified)	4.5	7.5	-3.1	0.4	-2.0	x
Cc1cc[n+](C2=C([O-])c3ccccc3C(=O)/C2=N\S(=O)(=O)c2cccs2)cc1C	90.3*	0.1	0.4	5.7	-0.8	89.7*
CC(C)(C)c1nn(-c2ccccc2)c2[nH]c(=O)c(CNc3ccc4c(c3)OCCO4)cc12	27.5	-5.5	2.8	2.8	-5.0	x
O=[N+]([O-])c1ccc(N(CC2CO2)S(=O)(=O)c2ccccc2)cc1 (stereo unspecified)	85.2*	-3.8	4.9	3.0	1.9	91.6*	GSTO1 recomb ABPP=53.0
N#Cc1c(C#N)c(-c2ccccc2)n(-c2ccccc2)c1N	-10.2	4.2	-2.6	-7.5	-6.7	x
COC(=O)CCC(=O)OC1(C)C(=O)C=C2C=C(C3CC3)N(Cc3ccco3)C=C2C1=O (stereo unspecified)	37.9*	17.2	12.9	-2.7	12.0	17.4
CO[C@H]1C=CO[C@@]2(C)Oc3c(C)c(O)c4c(O)c(c(C=NN5CCN(C)CC5)c(O)c4c3C2=O)NC(=O)C(C)=CC=C[C@H](C)[C@H](O)[C@@H](C)[C@@H](O)[C@@H](C)[C@H](OC(C)=O)[C@@H]1C	76.9*	-3.6	8.3	-4.8	-10.2	69.9*
C[C@H]1[C@@H](NC(=O)C(c2ccccc2)c2ccccc2)CC[C@@]23CCCN2C(=O)CCC[C@@H]13	x	11.0	0.2	x	x	x
COc1ccc(Oc2ccc(C(F)(F)F)cc2NC(=O)CC(CC(=O)O)c2ccccc2)cc1 (stereo unspecified)	43.5*	0.7	0.0	4.5	-6.8	2.2
O=C(CSc1nnc(CNc2ccccc2)o1)c1ccc2c(c1)OCCO2	40.2*	-4.3	0.0	1.1	-2.4	30.1
CC(C)(C)OC(=O)NCc1cc2c(cc1/C=C/S(=O)(=O)NCc1ccc(F)cc1)OCO2	x	-3.1	5.0	x	x	x
O=C(c1ccncc1)N1CCC(Oc2cccnc2)CC1	x	-11.3	-5.2	x	x	x
